≈ marks a conversion by molar mass, not a printed value.
How the values were obtained:
Format in all cases: functional
[1] = system: Bacillus cereus; assay: Antibacterial activity against Bacillus cereus CIP 6624 after 18 hrs by agar dilution method; settings: CIP 6624, 18 h
Method in brief: (§1)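 Agar-dilution MIC against Gram-positive strains. Compounds in DMSO, geometric dilutions giving final 100−0.75 mg/L in Mueller Hinton agar. Strains grown 18 h at 37 °C in trypticase soy broth, diluted in sterile water, spotted by Steers inoculator (about 1000 UFC/spot). Plates incubated 18 h at 37 °C; DMSO blank; ofloxacin positive control. MIC = lowest concentration with no visible growth.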

[2] = system: Bacillus cereus; assay: Antibacterial activity against Bacillus cereus N190 after 18 hrs by agar dilution method; settings: N190, 18 h; method in brief: as §1
[3] = system: Bacillus cereus; assay: Antibacterial activity against Bacillus cereus N258 after 18 hrs by agar dilution method; settings: N258, 18 h; method in brief: as §1
[4] = system: Bacillus cereus; assay: Antibacterial activity against Bacillus cereus N349 after 18 hrs by agar dilution method; settings: N349, 18 h; method in brief: as §1
[5] = system: Bacillus spizizenii; assay: Antibacterial activity against Bacillus subtilis ATCC 6633 after 18 hrs by agar dilution method; settings: ATCC 6633, 18 h; method in brief: as §1
[6] = system: Corynebacterium striatum; assay: Antibacterial activity against Corynebacterium striatum N840 after 18 hrs by agar dilution method; settings: N840, 18 h; method in brief: as §1
[7] = system: Enterococcus avium; assay: Antibacterial activity against Enterococcus avium CIP 104053 after 18 hrs by agar dilution method; settings: CIP 104053, 18 h; method in brief: as §1
[8] = system: Enterococcus casseliflavus; assay: Antibacterial activity against Enterococcus casseliflavus N487 after 18 hrs by agar dilution method; settings: N487, 18 h; method in brief: as §1
[9] = system: Enterococcus casseliflavus; assay: Antibacterial activity against Enterococcus casseliflavus CIP 103018 after 18 hrs by agar dilution method; settings: CIP 103018, 18 h; method in brief: as §1
[10] = system: Enterococcus durans; assay: Antibacterial activity against Enterococcus durans CIP 104999 after 18 hrs by agar dilution method; settings: CIP 104999, 18 h; method in brief: as §1
[11] = system: Enterococcus faecalis; assay: Antibacterial activity against Enterococcus faecalis CIP 103214 after 18 hrs by agar dilution method; settings: CIP 103214, 18 h; method in brief: as §1
[12] = system: Enterococcus faecalis; assay: Antibacterial activity against Enterococcus faecalis CIP 104676 after 18 hrs by agar dilution method; settings: CIP 104676, 18 h; method in brief: as §1
[13] = system: Enterococcus faecalis; assay: Antibacterial activity against Enterococcus faecalis N491 after 18 hrs by agar dilution method; settings: N491, 18 h; method in brief: as §1
[14] = system: Enterococcus faecalis; assay: Antibacterial activity against Enterococcus faecalis N518 after 18 hrs by agar dilution method; settings: N518, 18 h; method in brief: as §1
[15] = system: Enterococcus faecalis; assay: Antibacterial activity against Enterococcus faecalis N520 after 18 hrs by agar dilution method; settings: N520, 18 h; method in brief: as §1
[16] = system: Enterococcus faecium; assay: Antibacterial activity against Enterococcus faecium CIP 103014 after 18 hrs by agar dilution method; settings: CIP 103014, 18 h; method in brief: as §1
[17] = system: Enterococcus faecium; assay: Antibacterial activity against Enterococcus faecium CIP 107387 after 18 hrs by agar dilution method; settings: CIP 107387, 18 h; method in brief: as §1
[18] = system: Enterococcus faecium; assay: Antibacterial activity against Enterococcus faecium N490 after 18 hrs by agar dilution method; settings: N490, 18 h; method in brief: as §1
[19] = system: Enterococcus faecium; assay: Antibacterial activity against Enterococcus faecium N507 after 18 hrs by agar dilution method; settings: N507, 18 h; method in brief: as §1
[20] = system: Enterococcus faecium; assay: Antibacterial activity against Enterococcus faecium N733 after 18 hrs by agar dilution method; settings: N733, 18 h; method in brief: as §1
[21] = system: Enterococcus faecium; assay: Antibacterial activity against Enterococcus faecium N823 after 18 hrs by agar dilution method; settings: N823, 18 h; method in brief: as §1
[22] = system: Enterococcus gallinarum; assay: Antibacterial activity against Enterococcus gallinarum CIP 105985 after 18 hrs by agar dilution method; settings: CIP 105985, 18 h; method in brief: as §1
[23] = system: Enterococcus gallinarum; assay: Antibacterial activity against Enterococcus gallinarum N489 after 18 hrs by agar dilution method; settings: N489, 18 h; method in brief: as §1
[24] = system: Enterococcus gallinarum; assay: Antibacterial activity against Enterococcus gallinarum N492 after 18 hrs by agar dilution method; settings: N492, 18 h; method in brief: as §1
[25] = system: Enterococcus hirae; assay: Antibacterial activity against Enterococcus hirae CIP 5855 after 18 hrs by agar dilution method; settings: CIP 5855, 18 h; method in brief: as §1
[26] = system: Listeria innocua; assay: Antibacterial activity against Listeria innocua E044 after 18 hrs by agar dilution method; settings: E044, 18 h; method in brief: as §1
[27] = system: Listeria monocytogenes; assay: Antibacterial activity against Listeria monocytogenes CIP 103575 after 18 hrs by agar dilution method; settings: CIP 103575, 18 h; method in brief: as §1
[28] = system: Listeria monocytogenes; assay: Antibacterial activity against Listeria monocytogenes N783 after 18 hrs by agar dilution method; settings: N783, 18 h; method in brief: as §1
[29] = system: Listeria monocytogenes; assay: Antibacterial activity against Listeria monocytogenes N836 after 18 hrs by agar dilution method; settings: N836, 18 h; method in brief: as §1
[30] = system: Listeria monocytogenes; assay: Antibacterial activity against Listeria monocytogenes N851 after 18 hrs by agar dilution method; settings: N851, 18 h; method in brief: as §1
[31] = system: Staphylococcus aureus; assay: Antibacterial activity against Staphylococcus aureus ATCC 25923 after 18 hrs by agar dilution method; settings: ATCC 25923, 18 h; method in brief: as §1
[32] = system: Staphylococcus aureus; assay: Antibacterial activity against Staphylococcus aureus ATCC 9144 oxford after 18 hrs by agar dilution method; method in brief: as §1
[33] = system: Staphylococcus aureus; assay: Antibacterial activity against Staphylococcus aureus CIP 483 after 18 hrs by agar dilution method; settings: CIP 483, 18 h; method in brief: as §1
[34] = system: Staphylococcus aureus; assay: Antibacterial activity against Staphylococcus aureus CIP 53154 after 18 hrs by agar dilution method; settings: CIP 53154, 18 h; method in brief: as §1
[35] = system: Staphylococcus aureus; assay: Antibacterial activity against Staphylococcus aureus CIP 53156 after 18 hrs by agar dilution method; settings: CIP 53156, 18 h; method in brief: as §1
[36] = system: Staphylococcus aureus; assay: Antibacterial activity against Staphylococcus aureus CIP 5710 after 18 hrs by agar dilution method; settings: CIP 5710, 18 h; method in brief: as §1
[37] = system: Staphylococcus aureus; assay: Antibacterial activity against Staphylococcus aureus CIP 7625 after 18 hrs by agar dilution method; settings: CIP 7625, 18 h; method in brief: as §1
[38] = system: Staphylococcus aureus; assay: Antibacterial activity against Staphylococcus aureus CRBIP 2121 after 18 hrs by agar dilution method; settings: CRBIP 2121, 18 h; method in brief: as §1
[39] = system: Staphylococcus epidermidis; assay: Antibacterial activity against Staphylococcus epidermidis CIP 53124 after 18 hrs by agar dilution method; settings: CIP 53124, 18 h; method in brief: as §1
[40] = system: Staphylococcus haemolyticus; assay: Antibacterial activity against Staphylococcus haemolyticus CIP 8156 after 18 hrs by agar dilution method; settings: CIP 8156, 18 h; method in brief: as §1
[41] = system: Staphylococcus intermedius; assay: Antibacterial activity against Staphylococcus intermedius N987 after 18 hrs by agar dilution method; settings: N987, 18 h; method in brief: as §1
[42] = system: Staphylococcus lugdunensis; assay: Antibacterial activity against Staphylococcus lugdunensis ATCC 43809 after 18 hrs by agar dilution method; settings: ATCC 43809, 18 h; method in brief: as §1
[43] = system: Staphylococcus saprophyticus; assay: Antibacterial activity against Staphylococcus saprophyticus CIP 76125 after 18 hrs by agar dilution method; settings: CIP 76125, 18 h; method in brief: as §1
[44] = system: Staphylococcus saprophyticus; assay: Antibacterial activity against Staphylococcus saprophyticus E260 after 18 hrs by agar dilution method; settings: E260, 18 h; method in brief: as §1
[45] = system: Mammaliicoccus sciuri; assay: Antibacterial activity against Staphylococcus sciuri N993 after 18 hrs by agar dilution method; settings: N993, 18 h; method in brief: as §1
[46] = system: Streptococcus agalactiae; assay: Antibacterial activity against Streptococcus agalactiae CIP 103227 after 18 hrs by agar dilution method; settings: ATCC 13813, 18 h; method in brief: as §1
[47] = system: MRC5; assay: Cytotoxicity against human MRC5 cells assessed as growth inhibition at 10^-5 M after 72 hrs by MTS assay relative to control; settings: MRC5, 72 h, read-out: GI
Method in brief: (§2)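 Cells from ATCC; HCT-116 grown in RPMI 1640 and MRC5 in DMEM, each with 10% FCS and 1% glutamine, 37 °C, 5% CO2. Seeded at 2.5 × 10^3 cells/well, cultured 24 h, then exposed to compounds at 1 and 10 μM final for 72 h. MTS read-out, absorbance 490 nm; percent index from treated/control OD490 × 100, three experiments.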

[48] = system: MRC5; assay: Cytotoxicity against human MRC5 cells assessed as growth inhibition at 10^-6 M after 72 hrs by MTS assay relative to control; settings: MRC5, 72 h, read-out: GI; method in brief: as §2
[49] = system: HCT-116; assay: Cytotoxicity against human HCT116 cells assessed as growth inhibition at 10^-5 M after 72 hrs by MTS assay relative to control; settings: HCT-116, 72 h, read-out: GI; method in brief: as §2
[50] = system: HCT-116; assay: Cytotoxicity against human HCT116 cells assessed as growth inhibition at 10^-6 M after 72 hrs by MTS assay relative to control; settings: HCT-116, 72 h, read-out: GI; method in brief: as §2

CC1(C)CCC[C@]2(C)[C@@H]1CC[C@]1(CO)O[C@@H](C3=CC(=O)OC3O)C[C@H]12 (stereo not given in full) was tested, and the MIC [1] was 46 µM (≈ 16.1 µg/mL), the MIC [2] was 23 µM (≈ 8.06 µg/mL) and the MIC [3] was 46 µM (≈ 16.1 µg/mL). It also gave an MIC [4] of 46 µM (≈ 16.1 µg/mL), an MIC [5] of 46 µM (≈ 16.1 µg/mL) and an MIC [6] of over 46 µM. It also gave an MIC [7] of over 46 µM, an MIC [8] of over 46 µM and an MIC [9] of over 46 µM. It also gave an MIC [10] of over 46 µM, an MIC [11] of over 46 µM and an MIC [12] of over 46 µM. For the same compound, the MIC [13] was over 46 µM, the MIC [14] was over 46 µM and the MIC [15] was over 46 µM. The MIC [16] was over 46 µM, the MIC [17] was over 46 µM and the MIC [18] was over 46 µM. It also gave an MIC [19] of over 46 µM, an MIC [20] of over 46 µM and an MIC [21] of over 46 µM. The MIC [22] was over 46 µM, the MIC [23] was over 46 µM and the MIC [24] was over 46 µM. The MIC [25] was over 46 µM, the MIC [26] was over 46 µM and the MIC [27] was over 46 µM. It also gave an MIC [28] of over 46 µM, an MIC [29] of over 46 µM and an MIC [30] of over 46 µM. The MIC [31] was over 46 µM, the MIC [32] was over 46 µM and the MIC [33] was over 46 µM. It also gave an MIC [34] of over 46 µM, an MIC [35] of over 46 µM and an MIC [36] of over 46 µM. The MIC [37] was over 46 µM, the MIC [38] was over 46 µM and the MIC [39] was over 46 µM. For the same compound, the MIC [40] was over 46 µM, the MIC [41] was over 46 µM and the MIC [42] was over 46 µM. The MIC [43] was over 46 µM, the MIC [44] was over 46 µM and the MIC [45] was over 46 µM. For the same compound, the MIC [46] was over 46 µM, the inhibition of growth at 10 µM [47] was 92% and the inhibition of growth at 1 µM [48] was 29%. For the same compound, the inhibition of growth at 10 µM [49] was 84% and the inhibition of growth at 1 µM [50] was 0%.
